Assay results of several laboratories.
Lines come from different studies, so protocols differ.
Target: Ephrin type-A receptor 7 (EPHA7, Homo sapiens, UniProt Q15375)

CC(=O)c1c(NS(C)(=O)=O)c2cc(-c3ccc(Cl)cc3)c(-c3ccc(Cl)cc3Cl)nc2n(C)c1=O — remaining binding (cell-free assay; competition with immobilised ligand; 1 µM): 100%
Cc1ccc(Nc2nccc(N(C)c3ccc4c(C)n(C)nc4c3)n2)cc1S(N)(=O)=O — inhibition (enzyme activity; inhibitor; 0.3 µM): 1%
Cc1ccc(C(=O)NCc2ccsc2)cc1C#Cc1cn(C(C)C)c2ncnc(N)c12 — activity vs control (enzyme activity; inhibitor; 1 µM): 21%
COc1cc(Cl)c(C(=O)N[C@@H](CN[C@H]2CC[C@@H](N)CC2)Cc2ccc(C#N)cc2)cc1-c1ccc(CN[C@H](C)c2ccc(C)cc2)o1 — remaining activity (enzyme activity; inhibitor; 1 µM): 105%
CCCCNc1ncc2c(-c3ccc(F)cc3)nn(C[C@H]3CC[C@H](N)CC3)c2n1 — inhibition (target engagement in cells; inhibitor; chemoproteomics; 20 mM): 43.9%
C[C@@H](c1cccc(C#N)c1)n1cc(Cl)cc(C(N)=O)c1=N — remaining binding (cell-free assay; competition with immobilised ligand; 1 µM): 100%
Cc1cc(NC(=O)c2cccc3cc(-c4cccc5[nH]nc(N)c45)ccc23)ccc1F — activity vs control (enzyme activity; inhibitor; 0.1 µM): 96%
CO[C@@H](C)c1c(Nc2ccc([C@H](N(C)C(=O)C3CCS(=O)(=O)CC3)C(F)(F)F)cc2)cnc2cc(Cl)nn12 — remaining binding (cell-free assay; competition with immobilised ligand; 1 µM): 84%
CC(C)(C)c1nc(-c2cccc(NS(=O)(=O)c3c(F)cccc3F)c2F)c(-c2ccnc(N)n2)s1 — remaining activity (enzyme activity; inhibitor; radiometric; 1 µM): 102%
CNC(=O)c1cc(Oc2ccc(NC(=O)Nc3ccc(Cl)c(C(F)(F)F)c3)cc2)ccn1 — inhibition (enzyme activity; inhibitor; 10 µM): 90%
O=C1NC(=O)c2cc(Nc3ccc(F)cc3)c(Nc3ccc(F)cc3)cc21 — remaining signal (cell-free assay; 0.5 µM): 84.6%
O=C(Nc1cnn(-c2csc(C(=O)NC3COC3)c2)c1)Nc1c(F)cccc1Cl — remaining activity (enzyme activity; inhibitor; 5 µM): 91.2%
COc1cccc2c(NCc3ccccc3)nc(-n3c(N)nc4ccccc43)nc12 — inhibition (target engagement in cells; inhibitor; chemoproteomics; 20 mM): 2.9%
Cc1ccc(NC(=O)c2ccc(C)c(C(F)(F)F)c2)cc1C#Cc1nn(C2CCC(O)CC2)c2ncnc(N)c12 (stereo not drawn) — remaining signal (cell-free assay; 10 µM): 0%
CC/C(=N\NC(=O)NCc1cccc(O)c1)c1ccc(O)c(C)c1O — inhibition (enzyme activity; inhibitor; 0.1 µM): -0.5%
O=C(NS(=O)(=O)c1ccc(NCC2CCOCC2)c([N+](=O)[O-])c1)c1ccc(N2CCN(Cc3ccc(C(F)(F)F)cc3-c3ccc(Cl)cc3)CC2)cc1Oc1cnc2[nH]ccc2c1 — remaining binding (cell-free assay; competition with immobilised ligand; 1 µM): 88%
Cc1cnc(NC2CCOCC2)nc1-n1cnc(C(=O)NC(CN)c2cc(F)cc(Cl)c2)c1 (stereo not drawn) — remaining activity (enzyme activity; inhibitor; radiometric; 1 µM): 88%
O=C(NCc1ncc(C(F)(F)F)cc1Cl)c1ccc2c(c1)C1(CCS(=O)(=O)CC1)[C@H](C1CC1)N2S(=O)(=O)c1ccc(F)cc1 — remaining binding (cell-free assay; competition with immobilised ligand; 1 µM): 100%
CCN(CC)CCNC(=O)c1c(C)[nH]c(/C=C2\C(=O)Nc3ccc(F)cc32)c1C — inhibition (enzyme activity; inhibitor; 10 µM): 78%
CCN(CC)c1ccc(C2=NNC(=O)CC2C)cc1[N+](=O)[O-] (stereo not drawn) — remaining activity (enzyme activity; inhibitor; 10 µM): 91%
CCCOc1ccc([C@H]2[C@H](C(=O)O)[C@@H](c3ccc4c(c3)OCO4)CN2CC(=O)Nc2c(CC)cccc2CC)cc1 — remaining binding (cell-free assay; competition with immobilised ligand; 1 µM): 98%
